Assay results reported in ChEMBL document CHEMBL1150123, “Constituents of the twigs of Hernandia ovigera that inhibit the transformation of JB6 murine epidermal cells” (J Nat Prod, 2002).
Values after ≈ are worked out from the molar mass of the structure shown.

What was measured:
[1] = Inhibition of 12-O-tetradecanoylphorbol 13-acetate-induced transformation of mouse JB6 cells after 14 days by soft agar assay; format: functional, cell-based
[2] = Cytotoxicity against mouse JB6 cells after 3 days by trypan blue staining; format: cell-based; conditions: JB6, 72 h
Outline: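 JB6 cells at 1×10^4 cells/mL were preincubated 24 h, then exposed to a range of test-compound concentrations for 3 days. Trypsinized cells were mixed with 0.4% trypan blue, and percent viability was scored microscopically.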

[3] = Ratio of IC50 for mouse JB6 cells to IC50 for inhibition of 12-O-tetradecanoylphorbol 13-acetate-induced transformation of mouse JB6 cells
Outline: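 Ratio of two IC50s. The first is trypan blue cytotoxicity: JB6 cells, 24 h preincubation, 3-day exposure. The second is soft-agar transformation: TPA-sensitive P+ JB6 cells in 0.5% agar with TPA plus compound, triplicate wells, 14 days at 37 °C. Colonies of ≥15 cells were counted in three 0.25 cm² areas. Frequency is relative to TPA and 0.1% DMSO controls.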

Structure (SMILES) | IC50 [1] | IC50 [2] | Ratio IC50 [3]
COc1ccc([C@@H]2OC[C@@H]3[C@H]2CO[C@@H]3c2cc(OC)c(OC)c(OC)c2)cc1OC | > 4 mg/L |  | 
COc1cc(C[C@H]2C(=O)OC[C@@H]2Cc2ccc3c(c2)OCO3)cc(OC)c1OC | > 4 mg/L |  | 
COc1cc([C@@H]2c3c(cc4c(c3OC)OCO4)[C@H](OC(C)=O)[C@H]3COC(=O)[C@@H]23)cc(OC)c1OC | > 4 mg/L |  | 
COc1cc([C@@H]2c3cc4c(cc3[C@H](OC(C)=O)[C@H]3COC(=O)[C@@H]23)OCO4)cc(OC)c1OC | 0.15 mg/L (≈ 0.329 µM) | 1.2 mg/L (≈ 2.63 µM) | 10
COc1cc(C[C@H]2C(=O)OC[C@@H]2Cc2cc(OC)c3c(c2)OCO3)cc(OC)c1OC | > 4 mg/L |  | 
COc1cc([C@H]2OC[C@H]3[C@@H]2CO[C@@H]3c2cc(OC)c(OC)c(OC)c2)cc(OC)c1OC | > 4 mg/L |  | 
COc1cc([C@H]2OC[C@H]3[C@@H]2CO[C@H]3c2cc(OC)c(OC)c(OC)c2)cc(OC)c1OC [EPIYANGAMBIN] | 0.4 mg/L (≈ 0.896 µM) | 5.7 mg/L (≈ 12.8 µM) | 10
COc1cc2c(cc1OC)C(=O)N(C)CC2 | > 4 mg/L |  | 
COc1cc([C@@H]2OC[C@@H]3C(=O)OC[C@@H]32)cc(OC)c1OC [CARUILIGNAN C] | > 4 mg/L |  | 
COc1cc([C@@H]2OC[C@H]3[C@@H]2CO[C@H]3c2cc(OC)c3c(c2)OCO3)cc(OC)c1OC [DIASESARTEMIN] | > 4 mg/L |  | 
